The sample as a whole holds a higher share of hits than the screen did.
ROMK mod: modulators of human ROMK potassium channel | P48048 | Tet-inducible ROMK, thallium flux fluorescence; actives lie on both sides | B-score at 10 µM | 130,000 compounds, 2% hits;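 active = signal ratio slope over the read window, or its plate-corrected B-score, at least 3 SD from the plate mean, either direction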;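 also: B-score of the F/F0 ratio slope over 7 to 12 s after thallium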
Target sequence (P48048 whole entry, looked up): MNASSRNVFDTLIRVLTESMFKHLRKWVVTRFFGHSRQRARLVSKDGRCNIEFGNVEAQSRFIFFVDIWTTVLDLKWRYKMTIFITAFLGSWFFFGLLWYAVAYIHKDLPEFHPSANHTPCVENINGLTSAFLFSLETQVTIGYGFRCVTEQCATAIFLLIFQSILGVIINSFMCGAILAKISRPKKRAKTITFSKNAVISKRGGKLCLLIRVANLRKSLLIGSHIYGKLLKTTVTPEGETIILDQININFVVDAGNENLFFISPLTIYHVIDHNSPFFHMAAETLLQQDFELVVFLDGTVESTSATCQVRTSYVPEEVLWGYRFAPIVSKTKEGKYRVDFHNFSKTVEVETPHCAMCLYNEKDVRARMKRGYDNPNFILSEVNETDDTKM
Calb biofilm kill: mixture kills Candida albicans biofilm cells | C. albicans biofilm persisters + clotrimazole, fluorescence viability; primary screen in compound mixtures of four per well | inhibition, % at 7.6 µM | 120,000 compounds, 0.02% hits | AID 1242;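 active = inhibition above 30.3% in the primary screen of four-compound pools, then above 30% when the compound was retested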;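 also: compounds exposed to preformed 24 h biofilms for 48 h; 0% = untreated biofilm control and 100% = clotrimazole plus chlorhexidine kill blank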
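Incubation: 24 h biofilm formation, then 48 h compound exposure, 37 °C | Material: C. albicans biofilms | Buffer or medium: RPMI/MOPS medium, pH 7.0 | Measured by: 2-h Alamar Blue fluorescence, 535/590 nm excitation/emission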
ROMK retest: retested hit modulating human ROMK potassium channel | shares compounds with ROMK mod | ROMK thallium flux, fluorescence ratio; hits give low values | normalized thallium flux (F/F0 slope) at 10 µM | 3,000 compounds, 54% hits;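 active = Flux at 10 µM at least 3 SD below or above vehicle control mean in one or both replicates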
* marks the source's active call; other numbers are inactive results; . = no result shown.

SMILES	ROMK mod	Calb biofilm kill	ROMK retest
CCCCC(=O)NC1(C(F)(F)F)NC(=O)N(Cc2ccccc2)C1=O (configuration not stated)	-0.69	13	.
C=CCNC(=O)/C(C#N)=C/c1cc(Br)ccc1OC	-0.76	3	.
Cc1nc2ccccc2c(=O)n1NC(=O)C1CC1	0.84	8	.
C[C@]12CCC3c4ccc(OCC(=O)O)cc4CCC3C1CCC2=O (some centres not stated)	.	22	.
O=C(O)CCCn1cc(NC(=O)c2ccc(Br)o2)cn1	1.5	13	.
CC1Cc2nc(SCC(=O)N3CCN(c4ccccc4)CC3)n(CCc3ccccc3)c(=O)c2S1 (configuration not stated)	.	.	0.064*
CN(C)c1ccnc(NCc2ccccc2)c1C#N	.	11	.
COc1ccc(/C(N)=N/OC(=O)CCCc2ccccc2)cc1OC	-0.43	6	.
CCS(=O)(=O)c1ccc2c(c1)N(S(=O)(=O)c1ccc(Cl)cc1)CC(C(=O)O)O2 (configuration not stated)	-0.065	9	.
Cc1ccc(COc2ccc(Br)cc2/C=N/O)cc1	-0.64	.	.
COc1cc(/C=C/C(=O)OCC(=O)NC2CC2)cc(S(=O)(=O)N2CCc3ccccc32)c1OC	-18*	16	0.071
CCN(CC(=O)Nc1ccccc1OC)CC(=O)Nc1c(Cl)ccc(C)c1Cl	-0.67	4	.
COc1cccc(-c2nnc(NC(=O)c3ccc4ncsc4c3)o2)c1	0.48	12	.
CCOc1ncccc1C(=O)OCC(=O)c1cc(OC)c(OC)c(OC)c1	.	12	.
CCN1CCN(CCNC(=O)c2ccc(/C=C3/Sc4ccccc4N(Cc4cccc(Cl)c4)C3=O)cc2)CC1	-1.3	2	.
O=C(OCc1cccc(F)c1)c1ccc2c(=O)n3c(nc2c1)CCC3	.	20	.
C=CCn1c2ccccc2c2nnc(SCCCn3c(=O)[nH]c4ccccc43)nc21	.	.	0.065*
CC(C)n1c(SCC(=O)Nc2nc3ccccc3s2)nc2c1c(=O)n(C)c(=O)n2C	.	20	.
CN(C(=O)COC(=O)c1ccc([N+](=O)[O-])cc1N)c1ccccc1	0.54	8	.
Cc1cccc(NC(=O)CSc2nnc(NC(=O)c3ccc(S(=O)(=O)N4CCOCC4)cc3)s2)c1C	0.47	9	0.088
CCCc1nc2ccccc2c(=O)n1-c1ccc(C(=O)OCC)cc1	-0.16	12	.
CCOc1cc(CNCCO)cc(Br)c1OCc1ccccc1Cl	-1.7	.	.
O=C1O/C(=C/c2ccccc2)c2ccccc21	0.31	7	.
CCN(c1ccccc1)S(=O)(=O)c1ccc(Cl)c(C(=O)O)c1	0.79	3	.
O=C1NC(c2ccccc2)=C(c2ccc3ccccc3n2)C(c2ccc(F)cc2)N1 (configuration not stated)	-3*	11	0.076
SMILES	ROMK mod	Calb biofilm kill	ROMK retest
Cc1ccc(C)[n+](CC(=O)c2ccc(-c3ccccc3)cc2)c1	0.54	15	.
Cc1nnc(SCc2nnc(-c3cccs3)o2)n1Cc1ccccc1	1.2	7	.
O=C(NCc1cccnc1)/C(=C/c1ccc(-c2cccc(C(F)(F)F)c2)o1)NC(=O)c1ccccc1	-5.1*	.	0.054*
CCOc1cc(-c2cc(-c3ccccc3)nc(N)c2C#N)ccc1O	-0.0077	.	.
CCOC(=O)C1CCCN(c2ncnc3c2oc2ccccc23)C1 (configuration not stated)	.	.	0.054*
Cc1ccc(NC2=Nc3ccccc3CC2)cc1	1.7	.	.
CCC(=O)Nc1cccc(C(=O)/C=C/c2cccs2)c1	-1.4	14	0.069*
CC1=NOC(=O)/C1=C/c1ccc(O)cc1	-3.7*	20	0.048*
CCOC(=O)c1sc(NC(=O)CCN2CCN(CC)CC2)c(C(=O)OCC)c1C	-0.15	-2	.
COCCNC(=O)/C(C#N)=C/c1ccc(C(=O)O)cc1	-0.5	19	.
COCCN(CC(=O)NC1CCCCC1)C(=O)/C=C/C(=O)c1ccc(OC)cc1O	-5*	6	0.053*
CC1CCc2cc(F)ccc2N1C(=O)CCl (configuration not stated)	-4.3*	16	0.048*
COCCCNC(=O)CC1C(=O)N(Cc2ccccc2)C(C)c2nc3ccccc3n21 (configuration not stated)	-4.4*	17	0.089
CN(C)S(=O)(=O)Oc1cccc(C(=O)Nc2ccc(Cl)cc2)c1	.	.	0.074
COc1ccccc1-c1cc(C(=O)N/N=C/c2sccc2C)c2ccccc2n1	-0.22	.	.
O=C(CSc1nnc(-c2ccccc2Cl)o1)Nc1ccccn1	-0.19	-2	.
COc1ccc(/C=C(/C(=O)c2cccs2)N2C=CC=CC2=C(C#N)C#N)cc1	.	25	.
Clc1ccc(-c2nnc(CSc3nnc(-c4cccs4)n3Cc3ccccc3)o2)cc1	-2.1	12	0.072

Compound activity deposited in PubChem by several laboratories.
